# Measurements pooled from the literature.
# Protocols differ between the studies behind these lines.
# ABHD6: Monoacylglycerol lipase ABHD6 (ABHD6, Homo sapiens, UniProt Q9BV23)
# HTR5A: 5-hydroxytryptamine receptor 5A (HTR5A, Homo sapiens, UniProt P47898)
# VASP: Vasodilator-stimulated phosphoprotein (VASP, Homo sapiens, UniProt P50552)
SMILES,target,assay,setting,quantity,result
Cc1ccc(Cc2ccc3c(c2)CN(C(=O)[C@@H](N)Cc2c(C)cc(O)cc2C)CC3)cc1,"Mu-type opioid receptor (Oprm1, Rattus norvegicus, UniProt P33535)","ligand displacement, radioligand",cell membranes,Ki,114 nM
CN(C(=O)Oc1nsnc1N1CCCCC1)c1cccc([N+](=O)[O-])c1,ABHD6,"enzyme activity, inhibitor, fluorescence",lysate,IC50,1200 nM
CN(Cc1ccc(NC(=O)C2=Cc3cc(-c4ccc(OCCCF)cc4)ccc3CCC2)cc1)C1CCOCC1,HTR5A,"ligand displacement, radioligand",,Ki,5010 nM
CNc1nc2cc(OCCCCN3CCN(c4cccc(Cl)c4Cl)CC3)ccc2s1,HTR5A,"ligand displacement, radioligand",,Ki,1300 nM
CCCCOc1ccc(C(=O)CCN2CCCCC2)cc1,"D(4) dopamine receptor (DRD4, Homo sapiens, UniProt P21917)","ligand displacement, radioligand",,IC50,4100 nM
CN(C(=O)Oc1nsnc1N1CCCCC1)C1CCCCCC1,ABHD6,"enzyme activity, inhibitor, fluorescence",lysate,IC50,42.7 nM
C[C@H](N)Cn1ncc2ccc3c(c21)CCCO3,"D(4) dopamine receptor (DRD4, Homo sapiens, UniProt P21917, del265-296)","ligand displacement, radioligand",,IC50,> 100000 nM
CNC(=O)c1cccc(-c2ccc(O[C@H]3O[C@H](CO)[C@@H](O)[C@H](O)[C@@H]3O)cc2)c1,"Type 1 fimbrin D-mannose specific adhesin, N-terminal domain (fimH, Escherichia coli K-12, UniProt P08191)","binding, BLI",,Kd,0.01 nM
CC(=O)N[C@@H](CO)C(=O)N[C@@H](Cc1ccccc1)C(=O)N[C@@H](CCC(=O)O)C(=O)N[C@@H](Cc1ccccc1Cl)C(=O)N1CCC[C@H]1C(=O)N1CCC[C@H]1C(=O)N1CCC[C@H]1C(=O)N1CCC[C@H]1C(=O)N[C@H](C(=O)N[C@@H](CCC(=O)O)C(=O)N[C@@H](CC(=O)O)C(=O)N[C@@H](CCC(=O)O)C(=O)N[C@@H](CC(C)C)C(N)=O)[C@@H](C)O,VASP,"binding, fluorescence",,Kd,1500 nM
O=C(COc1ccc2cc(C(=O)Nc3ccccc3)ccc2c1)NCc1ccc(OP(=O)(O)O)c(OP(=O)(O)O)c1,"Signal transducer and activator of transcription 6, SH2 (Homo sapiens, UniProt P42226)","ligand displacement, FP",,Ki,3470 nM
CN(C(=O)Oc1nsnc1N1CCCCC1)C1CCCCCCC1,ABHD6,"enzyme activity, inhibitor, fluorescence",lysate,IC50,72 nM
CC(=O)N[C@@H](CO)C(=O)N[C@@H](Cc1ccccc1)C(=O)N[C@@H](CCC(=O)O)C(=O)N[C@@H](Cc1ccccc1)C(=O)N1CCC[C@H]1C(=O)N1CCC[C@H]1C(=O)N1CCC[C@H]1C(=O)N1CCC[C@H]1C(=O)N[C@H](C(=O)N[C@@H](CCC(=O)O)C(=O)N[C@@H](CC(=O)O)C(=O)N[C@@H](CCC(=O)O)C(=O)N[C@@H](CC(C)C)C(N)=O)[C@@H](C)O,VASP,"binding, fluorescence",,Kd,19000 nM
